Measured values as given in PubChem BioAssay.
Inconclusive results are not listed.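 The calls were made as follows, unless noted: active = RAM network inhibition above 8.4% in each of two replicates, 3 SD over the compound average; inconclusive = above 8.4% inhibition in only one replicate; inactive = 8.4% inhibition or less in each replicate.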

What was measured:
[1] = OD615 S. cerevisiae growth inhibition, permissive medium, pilot counter-assay, permissive growth control for S. cerevisiae lifespan shortening project (AID 705;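 active = growth inhibition above 25% in both replicates, a cutoff set 3 SD above the mean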); conditions: OD615, 24 h, at 10 µM, active compounds read high
In short: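 System: Engineered DeaD yeast | Buffer or medium: SC raffinose/galactose permissive medium | Incubation: Cells pre-grown 4 h, then 24 h compound exposure, 30 °C humidified | Measured by: Absorbance (optical density) at 615 nm | Read-out: Reduction in yeast growth (OD615)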

[2] = Restrictive medium S. cerevisiae growth inhibition, OD615, pilot screen of yeast lifespan reduction project, restrictive growth control (AID 706;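 active = growth inhibition above a set limit, 3 SD over mean compound inhibition, in both replicates, cut at about 43% in these data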;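 also: modified DeaD lifespan yeast strain shifted to restrictive glucose medium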); conditions: OD615, 48 h, at 10 µM, active compounds read high
In short: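 Material: modified S. cerevisiae; Medium: glucose-based CSMM-D restrictive medium; Compound dosing: one concentration, 10 µM final, 0.25% DMSO; Incubation: 48 h compound exposure at 30 °C; Measured by: OD615.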

[3] = viability gain of MRP-1-high H69AR cells under doxorubicin, pilot screen, MRP-1 activator project, CellTiter-Glo, duplicate (AID 807;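 active = viability increase at or above a cutoff of the median across tested compounds plus 3 SD, cut at about 8.5% in these data, passing the limit was not always enough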;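 also: compound pretreatment 18-22 h then 72 h combined with doxorubicin; 0% = doxorubicin alone and 100% = vehicle without doxorubicin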); conditions: H69AR viability with doxorubicin, CellTiter-Glo luminescence; at 10 µM; active compounds read high
[4] = growth suppression of beta-catenin knockout HCT116, pilot screen, human colon tumor cells (AID 823;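 active = cell viability at or below a set limit in both duplicate runs, the limit being the all-compound median minus 4 SD, cut at about 23% in these data, passing the limit was not always enough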;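 also: 0% = wells killed by 20 µM Hyamine and 100% = untreated DMSO cell wells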); conditions: CellTiter-Glo, 60 h, at 10 µM, active compounds read low
[5] = growth suppression of PTEN-deleted HCT116, pilot screen, cell-based, HCT116 clonal line, CellTiter-Glo (AID 824;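 active = viability at or below 27.92% in each of two runs, the all-compound median minus 4 SD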;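 also: 0% = 20 µM Hyamine control and 100% = vehicle cell control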); conditions: 60 h, at 10 µM, active compounds read low
[6] = inhibitors of the yeast RAM network, pilot screen, dse1pr::URA3 reporter, 5-FOA selection (AID 869;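 active = inhibition over a set limit, the all-compound mean plus 3 SD, in both replicate runs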;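 also: 0% = DMSO wells with no growth and 100% = 10 µM 1-NA-PP1 with full growth; RAM network block rescues cells from 5-FOA so hits raise OD615 growth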); conditions: S. cerevisiae dse1pr::URA3 5-FOA growth, OD615, 2 d; at 10 µM; active compounds read high; strain carries analog-sensitive mutant Cbk1 kinase
[7] = RAM signaling pathway blockade in yeast – S. cerevisiae, Pdr1DBD-CYC8 efflux-inhibited sensitized strain, primary screen (AID 1298);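 also: 0% = DMSO untreated cells without growth and 100% = 10 µM 1-NA-PP1 full growth; higher means more yeast growth rescued from 5-FOA killing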; conditions: S. cerevisiae cbk1-as DSE1-URA3 strain, 5-FOA growth OD615, 2 d; at 50 µM; active compounds read high

Cn1c(=O)c2c(nc(CN3CCCCC3)n2Cc2c(F)cccc2Cl)n(C)c1=O
inactive: growth inhibition [1] -2.88% | growth inhibition [2] -10.9% | viability increase [3] -2.22% | viability [4] 102% | viability [5] 93.2% | inhibition [6] 3.12% | RAM network inhibition [7] 4.38%

COc1cccc(NC(=O)c2cccnc2)c1
inactive: growth inhibition [1] -5.19% | growth inhibition [2] 7.85% | viability increase [3] 1.59% | viability [4] 100% | viability [5] 87.2% | inhibition [6] 0.55% | RAM network inhibition [7] 3.7%

COC(=O)c1nnn(Cc2ccccc2)c1N
inactive: growth inhibition [1] -6.96% | growth inhibition [2] -7.86% | viability increase [3] -1.68% | viability [4] 103% | viability [5] 98.8% | inhibition [6] 0.585% | RAM network inhibition [7] 0.17%

COc1ccccc1OCC(=O)NC1CCCCCC1
inactive: growth inhibition [1] -5.33% | growth inhibition [2] -8.23% | viability increase [3] -0.27% | viability [4] 96.3% | viability [5] 88.8% | inhibition [6] -0.49% | RAM network inhibition [7] 0.78%

COc1ccc(N2CSC3=C(C#N)C(c4cc(OC)ccc4OC)CC(=O)N3C2)c(OC)c1 (stereo not drawn)
inactive: growth inhibition [1] -1.38% | growth inhibition [2] 21.7% | viability increase [3] -6.09% | viability [4] 80.5% | viability [5] 82.6% | inhibition [6] 0.54% | RAM network inhibition [7] 2.28%

Cc1nn(Cc2ccccc2)c(N)c1-c1ccccc1
inactive: growth inhibition [1] -8.39% | growth inhibition [2] -9.23% | viability increase [3] -0.57% | viability [4] 95.2% | viability [5] 87.1% | inhibition [6] 2.53% | RAM network inhibition [7] 2.53%

O=C1c2oc3ccc(F)cc3c(=O)c2C(c2ccncc2)N1CCN1CCOCC1 (stereo not drawn)
inactive: growth inhibition [1] 3.02% | growth inhibition [2] 3.27% | viability increase [3] 0.53% | viability [4] 110% | viability [5] 99.2% | inhibition [6] 1.26% | RAM network inhibition [7] 0.47%

Cc1cc(C)cc(N(CC(=O)N2CCN(c3ccccc3)CC2)S(=O)(=O)c2c(C)noc2C)c1
inactive: growth inhibition [1] -14.4% | growth inhibition [2] -10.2% | viability increase [3] -3.46% | viability [4] 62.6% | viability [5] 67.5% | inhibition [6] 0.57% | RAM network inhibition [7] 6.09%

CCNC(=O)CN(c1ccc(CC)cc1)S(C)(=O)=O
inactive: growth inhibition [1] -5% | growth inhibition [2] -18% | viability increase [3] -0.8% | viability [4] 97.9% | viability [5] 106% | inhibition [6] 0.76% | RAM network inhibition [7] 1.88%

Cc1[nH]c(C)c2c(=O)n(-c3ccccc3)ncc12
inactive: growth inhibition [1] -19.9% | growth inhibition [2] -17.5% | viability increase [3] 0.12% | viability [4] 101% | viability [5] 102% | inhibition [6] 1.31% | RAM network inhibition [7] 2.55%

COc1nc(NCCC2=CCCCC2)nc(OC)n1
inactive: growth inhibition [1] -12.2% | growth inhibition [2] 2.74% | viability increase [3] 2.72% | viability [4] 98.6% | viability [5] 99.4% | inhibition [6] 0.235% | RAM network inhibition [7] 3.01%

COc1cccc(C2(O)CCN(C(=O)c3cccs3)CC2)c1
inactive: growth inhibition [1] -9.43% | growth inhibition [2] 6.06% | viability increase [3] 0.71% | viability [4] 91.5% | viability [5] 97% | inhibition [6] 1.58% | RAM network inhibition [7] 5.17%

Cc1ccc(Cn2nnc3c(=O)n(CC(=O)c4ccccc4)cnc32)cc1
inactive: growth inhibition [1] -5.55% | growth inhibition [2] -9.49% | viability increase [3] -2.92% | viability [4] 96.7% | viability [5] 91.5% | inhibition [6] 3.42% | RAM network inhibition [7] 5.01%

O=C(CNC(=O)c1ccccc1F)NC1CC1
inactive: growth inhibition [1] -8.56% | growth inhibition [2] -2.84% | viability increase [3] -2.87% | viability [4] 99.3% | viability [5] 96.4% | inhibition [6] 0.76% | RAM network inhibition [7] 6.17%

CCOC(=O)CSc1nc(C)cc(Oc2ccc(=O)n(C)n2)n1
inactive: growth inhibition [1] -17.4% | growth inhibition [2] -8.09% | viability increase [3] 0.54% | viability [4] 102% | viability [5] 97.5% | inhibition [6] 1.12% | RAM network inhibition [7] 0.42%

COCCCNC(=O)Cn1cc2c(n1)CCCCC2
inactive: growth inhibition [1] 3.39% | growth inhibition [2] -2.59% | viability increase [3] 0.05% | viability [4] 104% | viability [5] 106% | inhibition [6] -0.6% | RAM network inhibition [7] 4.53%

O=C(c1ccc2c(c1)C(=O)N(Cc1ccco1)C2O)N1CCOCC1 (stereo not drawn)
inactive: growth inhibition [1] 1% | growth inhibition [2] -5.05% | viability increase [3] -2.58% | viability [4] 109% | viability [5] 98.3% | inhibition [6] 2.12% | RAM network inhibition [7] 1.94%

O=C1Nc2ccccc2C(O)(C(=O)NCc2ccco2)N1c1ccccc1 (stereo not drawn)
inactive: growth inhibition [1] -5.44% | growth inhibition [2] 1.25% | viability increase [3] -1.5% | viability [4] 108% | viability [5] 98.7% | inhibition [6] 0.96% | RAM network inhibition [7] 1.15%

CCCNC(=O)Cc1cc(=O)[nH]c(=O)[nH]1
inactive: growth inhibition [1] -14.4% | growth inhibition [2] -17.8% | viability increase [3] 0.56% | viability [4] 105% | viability [5] 101% | inhibition [6] 1.33% | RAM network inhibition [7] 1.73%

COCC(=O)NCc1nc2ccccc2n1Cc1ccccc1F
inactive: growth inhibition [1] -7.99% | growth inhibition [2] -15.2% | viability increase [3] -1.11% | viability [4] 98.2% | viability [5] 99.2% | inhibition [6] 1.59% | RAM network inhibition [7] 0.88%

Cn1c(Cn2c(=O)sc3ccccc32)nnc1SCC(=O)Nc1ccc(Cl)cc1
inactive: growth inhibition [1] -9.07% | growth inhibition [2] -17.2% | viability increase [3] -3.25% | viability [4] 98.6% | viability [5] 89% | inhibition [6] 3.06% | RAM network inhibition [7] 5.32%

COc1ccc(C(=O)NCCn2ccc3ccccc32)cc1OC
inactive: growth inhibition [1] -9.53% | growth inhibition [2] -16.1% | viability increase [3] -3.48% | viability [4] 99.7% | viability [5] 81.9% | inhibition [6] 1.91% | RAM network inhibition [7] 2.68%

COC(=O)c1cn(C(C)C(=O)NCc2ccco2)c2ccccc12 (stereo not drawn)
inactive: growth inhibition [1] -16.9% | growth inhibition [2] -23.6% | viability increase [3] -0.53% | viability [4] 102% | viability [5] 102% | inhibition [6] 1.68% | RAM network inhibition [7] 2.95%

COc1ccc(N2CCN(C(=O)c3ccc(CNc4c(N5CCOCC5)c(=O)c4=O)cc3)CC2)cc1
inactive: growth inhibition [1] 5.2% | growth inhibition [2] 8.53% | viability increase [3] -3.13% | viability [4] 96.2% | viability [5] 98.5% | inhibition [6] -0.255% | RAM network inhibition [7] -1.5%
